PMC7286548 (Cell chemical biology, 2020)

Assays:
[1] = target: T1, PI5P4Kα (Homo sapiens, UniProt P48426); assay: Radiometric TLC kinase assay; assay type: biochemical
T1 sequence (P48426 1-406): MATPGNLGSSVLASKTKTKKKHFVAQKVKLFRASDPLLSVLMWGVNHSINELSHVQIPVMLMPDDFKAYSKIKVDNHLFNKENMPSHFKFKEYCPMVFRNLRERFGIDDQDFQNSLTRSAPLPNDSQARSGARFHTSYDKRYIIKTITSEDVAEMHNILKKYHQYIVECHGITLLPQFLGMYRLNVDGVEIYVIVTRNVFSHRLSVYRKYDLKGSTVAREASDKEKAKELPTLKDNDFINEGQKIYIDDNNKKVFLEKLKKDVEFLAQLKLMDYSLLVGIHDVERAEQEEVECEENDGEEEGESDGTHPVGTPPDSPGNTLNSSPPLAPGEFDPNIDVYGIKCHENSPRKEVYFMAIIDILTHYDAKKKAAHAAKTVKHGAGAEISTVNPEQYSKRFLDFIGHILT
In short: (§1)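 Purified PI5P4K (0.1 μg) was preincubated with DMSO or test compound at various concentrations in 50 mM HEPES pH 7.4, 10 mM MgCl2. Sonicated lipid substrate, 10 μM unlabeled ATP and [γ-32P]ATP were then added. Reaction ran 10 min at room temperature. Radiolabeled PI(4,5)P2 product was quantified by phosphorimager.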

[2] = target: T2, PI5P4Kβ (Homo sapiens, UniProt P78356); assay: Radiometric TLC kinase assay; assay type: biochemical
T2 sequence (P78356 1-416): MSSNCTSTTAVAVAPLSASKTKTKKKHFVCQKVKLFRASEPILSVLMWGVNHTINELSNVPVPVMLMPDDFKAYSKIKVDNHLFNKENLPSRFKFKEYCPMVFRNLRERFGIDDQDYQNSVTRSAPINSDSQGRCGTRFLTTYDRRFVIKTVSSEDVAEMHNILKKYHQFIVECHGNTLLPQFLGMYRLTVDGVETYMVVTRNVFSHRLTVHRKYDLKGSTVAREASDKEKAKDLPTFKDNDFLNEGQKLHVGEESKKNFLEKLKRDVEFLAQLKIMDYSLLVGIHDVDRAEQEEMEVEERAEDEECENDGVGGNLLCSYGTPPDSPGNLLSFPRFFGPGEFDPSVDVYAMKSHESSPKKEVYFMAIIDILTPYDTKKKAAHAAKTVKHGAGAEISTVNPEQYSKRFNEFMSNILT
In short: as §1

[3] = target: T3, PI5P4Kγ (Homo sapiens, UniProt Q8TBX8); assay: Radiometric TLC kinase assay; assay type: biochemical; conditions: Fig. S1B-C
T3 sequence (Q8TBX8 1-421): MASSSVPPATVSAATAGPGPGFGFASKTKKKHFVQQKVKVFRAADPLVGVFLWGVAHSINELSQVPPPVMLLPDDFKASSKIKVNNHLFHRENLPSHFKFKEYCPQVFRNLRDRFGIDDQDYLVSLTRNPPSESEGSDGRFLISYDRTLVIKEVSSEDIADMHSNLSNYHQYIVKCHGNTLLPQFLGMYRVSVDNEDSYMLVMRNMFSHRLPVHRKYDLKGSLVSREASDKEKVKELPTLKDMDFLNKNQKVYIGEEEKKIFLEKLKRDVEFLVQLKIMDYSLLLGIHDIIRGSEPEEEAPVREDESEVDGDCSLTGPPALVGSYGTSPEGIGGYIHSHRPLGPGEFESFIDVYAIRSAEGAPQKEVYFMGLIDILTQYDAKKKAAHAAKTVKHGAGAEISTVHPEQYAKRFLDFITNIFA

[4] = tested on: PIKfyve; assay: Vacuolar enlargement assay in Vero cells; assay type: cell-based
[5] = target: T1, PI5P4Kα; assay: Intact electrospray MS covalent labeling; assay type: binding; conditions: within 2 h; 5 μM inhibitor, 37°C
In short: (§2)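 Intact mass read by LC-ESI-MS on reversed phase. Modified site mapped by TCEP (10 mM final) reduction, iodoacetamide (22.5 mM final) alkylation, Asp-N or Glu-C digestion overnight at 37°C, then nanoLC-MS.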

[6] = target: T2, PI5P4Kβ; assay: Intact electrospray MS covalent labeling; assay type: binding; conditions: within 2 h; 5 μM inhibitor, 37°C
In short: as §2

[7] = target: T4, PIKfyve (Homo sapiens, UniProt Q9Y2I7); assay: DiscoverX KINOMEScan; assay type: binding
[8] = target: T4, PIKfyve; assay: Fixed time-point ADP-Glo assay; assay type: biochemical
[9] = target: PI4P5Kα (Homo sapiens, UniProt Q99755); assay: Lipid kinase off-target inhibition assay; assay type: biochemical; conditions: Fig. S3C
[10] = target: PI4P5Kβ (Homo sapiens, UniProt O14986); assay: Lipid kinase off-target inhibition assay; assay type: biochemical; conditions: Fig. S3C
[11] = target: PI4P5Kγ (Homo sapiens, UniProt O60331); assay: Lipid kinase off-target inhibition assay; assay type: biochemical; conditions: Fig. S3C
[12] = target: top off-targets except for BRK and ABL1; assay: Z'LYTE kinase assay; assay type: biochemical; conditions: Fig. S4A
In short: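 ATP at apparent Km. Kinases tested were TYK2, RPS6KA4 (MSK2), CSNK2A2 (CK2α2), KIT and PDGFRB.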

[13] = tested on: PI5P4K; assay: Competitive streptavidin pulldown after pre-treating HEK293T cells; assay type: cell-based
In short: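 HEK293T cells grown to 90–95% confluence were pretreated 6h with DMSO or varying test compound concentrations, then washed twice in cold PBS. Lysis on ice 60 min with protease inhibitors, cleared 20,000 × g 15 min at 4°C, protein-equalized by BCA. Lysates were rotated overnight at 4°C with 1 μM biotinylated probe, then 2h at RT, then on streptavidin resin 2h at 4°C. Beads washed ×5, boiled in LDS 95°C 10 min, immunoblotted.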

[14] = tested on: AML/ALL cell lines; assay: 72 h Cell-Titer Glo proliferation assay; assay type: cell-based; conditions: all six AML/ALL cell lines
In short: (§3)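 Cells plated in 96- or 384-well format and treated with test compound over a concentration range for 72h. Viability read by CellTiter-Glo luminescence. Leukemia lines cultured per ATCC/DSMZ recommendations in 5% CO2. K562 and KU812F came from an outside lab.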

[15] = tested on: K562 and KU812F; assay: Proliferation of BCR-ABL translocation containing cell lines; assay type: cell-based; conditions: Fig. S4C
In short: as §3

[16] = tested on: HeLa cells; assay: TFEB nuclear localization immunofluorescence; assay type: cell-based; conditions: 0.25-1.0 μM overnight
[17] = tested on: HeLa cells; assay: RFP-GFP-LC3B tandem sensor autophagy flux assay; assay type: cell-based; conditions: 1 μM, 16 hours
In short: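 HeLa cells (DMEM, 10% FBS) on coverslip-bottomed dishes were transduced with 40 particles/cell of the RFP-GFP-LC3B tandem sensor and cultured 16–24h. They were then exposed to DMSO, 50 μM chloroquine or 1 μM test compound for 16h. Live imaging at 37°C in phenol red-free DMEM by spinning-disk confocal microscopy.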

T4 sequence (Q9Y2I7 whole entry): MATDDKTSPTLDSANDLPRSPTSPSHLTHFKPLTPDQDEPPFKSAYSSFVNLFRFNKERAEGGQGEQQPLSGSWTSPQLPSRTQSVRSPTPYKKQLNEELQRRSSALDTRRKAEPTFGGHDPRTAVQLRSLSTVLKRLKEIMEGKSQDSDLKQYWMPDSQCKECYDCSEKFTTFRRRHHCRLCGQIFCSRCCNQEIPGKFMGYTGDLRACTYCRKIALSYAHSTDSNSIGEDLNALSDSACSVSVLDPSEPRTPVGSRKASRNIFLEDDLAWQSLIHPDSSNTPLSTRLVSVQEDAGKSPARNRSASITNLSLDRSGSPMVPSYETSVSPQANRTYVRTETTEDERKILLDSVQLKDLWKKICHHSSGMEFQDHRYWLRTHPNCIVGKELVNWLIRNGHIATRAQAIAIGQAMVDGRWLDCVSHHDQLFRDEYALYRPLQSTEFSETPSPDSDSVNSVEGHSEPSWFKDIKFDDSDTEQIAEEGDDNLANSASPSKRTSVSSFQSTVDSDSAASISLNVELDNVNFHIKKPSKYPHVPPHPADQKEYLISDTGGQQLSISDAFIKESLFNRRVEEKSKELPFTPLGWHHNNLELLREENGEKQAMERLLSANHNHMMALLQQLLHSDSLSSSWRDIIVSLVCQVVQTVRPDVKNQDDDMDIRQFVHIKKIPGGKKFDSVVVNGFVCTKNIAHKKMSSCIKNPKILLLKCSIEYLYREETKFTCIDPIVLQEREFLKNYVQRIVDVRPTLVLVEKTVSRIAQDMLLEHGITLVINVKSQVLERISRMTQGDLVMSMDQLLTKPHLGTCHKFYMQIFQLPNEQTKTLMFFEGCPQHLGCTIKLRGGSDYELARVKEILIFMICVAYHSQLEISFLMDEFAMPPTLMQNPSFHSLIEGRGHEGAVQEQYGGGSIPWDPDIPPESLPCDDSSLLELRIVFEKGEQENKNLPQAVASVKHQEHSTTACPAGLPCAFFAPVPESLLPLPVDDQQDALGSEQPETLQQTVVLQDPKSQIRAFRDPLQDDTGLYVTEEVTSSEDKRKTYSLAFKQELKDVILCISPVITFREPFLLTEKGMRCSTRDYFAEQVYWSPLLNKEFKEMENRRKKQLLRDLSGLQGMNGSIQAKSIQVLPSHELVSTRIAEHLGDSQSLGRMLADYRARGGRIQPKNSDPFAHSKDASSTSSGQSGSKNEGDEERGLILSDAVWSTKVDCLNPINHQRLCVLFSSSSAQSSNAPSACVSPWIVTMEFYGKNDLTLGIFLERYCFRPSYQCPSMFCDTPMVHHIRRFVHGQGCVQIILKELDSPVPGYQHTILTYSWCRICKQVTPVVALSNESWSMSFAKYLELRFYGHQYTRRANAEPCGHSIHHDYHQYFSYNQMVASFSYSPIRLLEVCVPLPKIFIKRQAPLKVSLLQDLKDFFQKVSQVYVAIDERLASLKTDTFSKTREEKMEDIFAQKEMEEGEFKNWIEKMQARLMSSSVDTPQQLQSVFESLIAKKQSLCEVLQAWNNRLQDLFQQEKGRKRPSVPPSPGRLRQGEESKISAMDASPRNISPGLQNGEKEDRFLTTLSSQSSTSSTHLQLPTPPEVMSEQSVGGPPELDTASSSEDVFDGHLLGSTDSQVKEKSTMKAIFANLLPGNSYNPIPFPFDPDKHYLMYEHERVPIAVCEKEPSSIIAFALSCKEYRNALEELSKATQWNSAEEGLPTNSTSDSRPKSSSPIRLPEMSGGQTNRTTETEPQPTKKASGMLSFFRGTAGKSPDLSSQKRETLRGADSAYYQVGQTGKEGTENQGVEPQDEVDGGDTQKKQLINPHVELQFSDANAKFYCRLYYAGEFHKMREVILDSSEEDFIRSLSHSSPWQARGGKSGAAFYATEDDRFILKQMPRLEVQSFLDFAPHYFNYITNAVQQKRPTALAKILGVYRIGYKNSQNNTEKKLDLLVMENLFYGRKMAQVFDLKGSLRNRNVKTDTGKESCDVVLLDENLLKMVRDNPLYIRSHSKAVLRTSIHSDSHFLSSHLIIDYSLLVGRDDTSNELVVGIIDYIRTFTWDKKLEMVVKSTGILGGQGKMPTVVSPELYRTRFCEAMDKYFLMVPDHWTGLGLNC
Chain of PI4P5Kα (Q99755 whole entry): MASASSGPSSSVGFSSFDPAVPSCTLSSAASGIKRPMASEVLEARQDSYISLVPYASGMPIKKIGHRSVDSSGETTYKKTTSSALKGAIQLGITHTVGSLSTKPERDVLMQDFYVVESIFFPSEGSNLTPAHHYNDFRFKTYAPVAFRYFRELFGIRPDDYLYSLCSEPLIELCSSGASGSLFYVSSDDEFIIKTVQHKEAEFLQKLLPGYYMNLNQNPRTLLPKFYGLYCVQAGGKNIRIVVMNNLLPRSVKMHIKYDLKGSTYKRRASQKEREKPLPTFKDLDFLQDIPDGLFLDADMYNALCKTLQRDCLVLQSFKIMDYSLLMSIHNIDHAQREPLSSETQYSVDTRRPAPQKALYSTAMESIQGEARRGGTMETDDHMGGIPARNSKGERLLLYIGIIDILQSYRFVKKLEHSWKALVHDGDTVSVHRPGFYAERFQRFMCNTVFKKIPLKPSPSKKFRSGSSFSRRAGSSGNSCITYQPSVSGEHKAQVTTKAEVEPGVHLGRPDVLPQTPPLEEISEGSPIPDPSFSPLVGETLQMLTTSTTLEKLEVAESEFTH
Chain of PI4P5Kβ (O14986 whole entry): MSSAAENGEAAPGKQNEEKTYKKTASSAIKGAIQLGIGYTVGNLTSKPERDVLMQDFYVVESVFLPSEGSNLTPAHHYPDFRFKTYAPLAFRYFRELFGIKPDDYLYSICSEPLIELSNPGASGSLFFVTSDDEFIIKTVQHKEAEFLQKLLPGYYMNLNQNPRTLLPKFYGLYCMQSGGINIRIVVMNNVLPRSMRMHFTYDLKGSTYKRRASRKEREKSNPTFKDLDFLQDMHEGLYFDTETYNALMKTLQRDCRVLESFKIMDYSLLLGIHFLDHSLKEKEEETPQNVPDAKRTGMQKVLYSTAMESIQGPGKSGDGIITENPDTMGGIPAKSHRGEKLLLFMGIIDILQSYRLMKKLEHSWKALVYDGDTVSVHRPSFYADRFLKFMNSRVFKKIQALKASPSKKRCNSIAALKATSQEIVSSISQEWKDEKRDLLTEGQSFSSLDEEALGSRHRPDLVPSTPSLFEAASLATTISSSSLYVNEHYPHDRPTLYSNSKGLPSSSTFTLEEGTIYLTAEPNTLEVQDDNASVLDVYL
Chain of PI4P5Kγ (O60331 whole entry): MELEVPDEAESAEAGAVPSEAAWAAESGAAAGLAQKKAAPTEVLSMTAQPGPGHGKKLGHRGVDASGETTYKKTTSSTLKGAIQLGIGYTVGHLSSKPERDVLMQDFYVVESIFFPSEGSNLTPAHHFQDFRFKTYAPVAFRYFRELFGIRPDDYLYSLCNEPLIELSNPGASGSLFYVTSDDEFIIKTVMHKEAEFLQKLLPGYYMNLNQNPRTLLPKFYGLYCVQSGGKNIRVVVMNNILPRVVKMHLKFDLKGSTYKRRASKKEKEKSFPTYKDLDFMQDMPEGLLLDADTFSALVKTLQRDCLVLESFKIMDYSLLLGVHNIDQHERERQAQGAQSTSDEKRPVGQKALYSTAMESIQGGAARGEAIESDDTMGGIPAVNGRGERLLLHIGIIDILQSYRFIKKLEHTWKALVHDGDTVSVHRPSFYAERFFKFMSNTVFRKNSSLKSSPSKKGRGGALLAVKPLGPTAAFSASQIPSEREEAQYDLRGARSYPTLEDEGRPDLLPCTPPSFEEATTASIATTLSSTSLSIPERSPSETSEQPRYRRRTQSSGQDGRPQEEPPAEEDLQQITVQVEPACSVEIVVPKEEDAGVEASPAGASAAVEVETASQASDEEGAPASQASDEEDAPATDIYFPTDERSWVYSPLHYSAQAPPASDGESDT

CN(C)C/C=C/C(=O)Nc1cccc(C(=O)Nc2ccc(Nc3nccc(-c4cccnc4)n3)cc2)c1 [JNK-IN-7, reference compound]
inhibition of kinase activity (in words) ([1]; Fig. S1B-C): inhibit
inhibition of kinase activity (in words) ([2]; Fig. S1B-C): inhibit
inhibition of kinase activity (in words) [3]: inhibit

Cc1cccc(/C=N/Nc2cc(N3CCOCC3)nc(OCCc3ccccn3)n2)c1 [apilimod, reference compound]
concentration causing substantial vacuolar enlargement ([4]; positive control): 10 nM

CN(C)C/C=C/C(=O)Nc1ccc(C(=O)Nc2cccc(Nc3cc(-c4c[nH]c5ccccc45)ncn3)c2)cc1 [THZ-P1-2]
inhibition of PI-4,5-P2 formation ([1]; 0.7 μM): approximately 75%
inhibition of PI-4,5-P2 formation ([2]; 0.7 μM): ~50%
covalent labeling [5]: 100%
covalent labeling [6]: 100%
% DMSO control [7]: 6.4 % DMSO control
IC50 [8]: 40 nM
IC50 (in words) [9]: low micromolar
IC50 (in words) [10]: low micromolar
IC50 (in words) [11]: low micromolar
inhibition of PIKfyve in cells (in words) ([4]; 1 μM): failed to show inhibition
IC50 (in words) [12]: micromolar range
earliest time of on-target engagement in washout pulldown ([13]; 1 μM compound treatment, washout at 2 and 4 hours): 2 h
competition of pulldown by 1 μM dtb-THZ-P1-2 (in words) ([13]; pre-treatment of HEK293T cells): compete and block pulldown
anti-proliferative IC50 (in words) [14]: low micromolar range
potency at killing cells versus imatinib, nilotinib and dasatinib (in words) [15]: markedly less potent
nuclear TFEB accumulation (in words) [16]: increase
GFP signal of RFP-GFP-LC3B sensor (in words) [17]: marked increase
RFP signal of RFP-GFP-LC3B sensor (in words) [17]: moderate increase
